Our source for the IC50 values is ChEMBL document CHEMBL1148280, “Design, synthesis, structural studies, biological evaluation, and computational simulations of novel potent AT(1) angiotensin II receptor antagonists based on the 4-phenylquinoline structure” (J Med Chem, 2004).

In one test the target is T1, Type-1 angiotensin II receptor B (Rattus norvegicus, UniProt P29089).
T1 sequence (P29089 whole entry): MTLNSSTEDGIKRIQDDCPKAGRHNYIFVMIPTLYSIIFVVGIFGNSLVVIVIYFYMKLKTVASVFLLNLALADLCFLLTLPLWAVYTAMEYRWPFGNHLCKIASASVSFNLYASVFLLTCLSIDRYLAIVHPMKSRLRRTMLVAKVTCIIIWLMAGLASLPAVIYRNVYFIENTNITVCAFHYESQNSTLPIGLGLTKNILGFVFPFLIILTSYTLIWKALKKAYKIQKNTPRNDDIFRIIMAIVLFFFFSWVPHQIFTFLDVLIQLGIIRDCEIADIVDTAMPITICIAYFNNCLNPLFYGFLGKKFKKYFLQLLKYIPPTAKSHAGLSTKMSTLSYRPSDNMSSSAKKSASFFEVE
Description: Binding affinity for rat angiotensin II receptor, type 1.
Settings: not given
One may read the IC50 as the concentration that gives 50% inhibition. A low value points to inhibition by little substance. On to `CCCCC(=O)N(Cc1ccc(-c2ccccc2-c2nnn[nH]2)cc1)[C@H](C(=O)O)C(C)C`, for which the half-maximal inhibitory concentration (IC50) worked out at 1.9 nM. Same read-out and setting: to `CCCc1nc2c(C)ccnc2n1Cc1ccc(-c2ccccc2-c2nn[nH]n2)cc1` belongs 1 nM. Still for that read-out and setting: to `CCCNc1nc2ccccc2c(-c2ccc(Cn3c(CC)nc4c(C)cc(C)nc43)cc2)c1C(=O)O` belongs 66 nM; to `CCc1nc2c(C)cc(C)nc2n1Cc1ccc(-c2c(CC(=O)O)cnc3ccccc23)cc1`, 576 nM; to `CCCc1nc2c(C)cc(C)nc2n1Cc1ccc(-c2c(C(=O)O)c(Cl)nc3ccccc23)cc1`, 7.7 nM.

In turn, `CCCc1nc2c(C)cc(C)nc2n1Cc1ccc(-c2c(C(=O)O)c(O)nc3ccccc23)cc1` had a half-maximal inhibitory concentration (IC50) of 261 nM. Still for that read-out and setting: for `CCCc1nc2c(C)cc(C)nc2n1Cc1ccc(-c2ccccc2-c2nn[nH]n2)cc1` the value was 0.8 nM.

`CCCCc1nc2c(C)cc(C)nc2n1Cc1ccc(-c2c(C(=O)O)c(N)nc3ccccc23)cc1` returned an IC50 of 13 nM.

Consider `CCCc1nc2c(C)cc(C)nc2n1Cc1ccc(-c2c(-c3nn[nH]n3)cnc3ccccc23)cc1`, for which the concentration for half-maximal inhibition (IC50) amounted to 12 nM.

Take `CCCCc1nc2c(C)cc(C)nc2n1Cc1ccc(-c2c(C(=O)O)cnc3ccccc23)cc1`: the concentration for half-maximal inhibition (IC50) is 41 nM. On the same count and under the same terms, for `CCc1nc2c(C)cc(C)nc2n1Cc1ccc(-c2c(CC(=O)O)c(Cl)nc3ccccc23)cc1` the value was 215 nM. The same measure, in the same setting: for `CCCc1nc2c(C)ccnc2n1Cc1ccc(-c2ccncc2-c2nnn[nH]2)cc1` the value was 4 nM; for `CCCc1nc2c(C)ccnc2n1Cc1ccc(-c2cccnc2-c2nn[nH]n2)cc1`, 60 nM; for `CCc1nc2c(C)cc(C)nc2n1Cc1ccc(-c2c(C(=O)O)ccc3ccccc23)cc1`, 33 nM. Still for that read-out and setting: for `CCCc1nc2c(C)cc(C)nc2n1Cc1ccc(-c2c(C(=O)NS(=O)(=O)c3ccc([N+](=O)[O-])cc3)cnc3ccccc23)cc1` the value was 106 nM; for `CCCN(CCC)c1nc2ccccc2c(-c2ccc(Cn3c(CC)nc4c(C)cc(C)nc43)cc2)c1C(=O)O`, 492 nM; for `CCCc1nc2c(C)cc(C)nc2n1Cc1ccc(-c2c(C(=O)O)c(C)nc3ccccc23)cc1`, 9 nM. `CCc1nc2c(C)cc(C)nc2n1Cc1ccc(-c2c(C(=O)O)c(N)nc3ccccc23)cc1` had an IC50 of 13 nM. The same measure, in the same setting: to `CCCCc1nc(CCCC)n(Cc2ccc(-c3ccccc3-c3nnn[nH]3)cc2)n1` belongs 5.6 nM; to `CCc1nc2c(C)cc(C)nc2n1Cc1ccc(-c2c(-c3nnn[nH]3)cnc3ccccc23)cc1`, 6.9 nM. The same measure, in the same setting: to `CCCCc1nc(CCCC)n(Cc2ccc(-c3ncccc3-c3nnn[nH]3)cc2)n1` belongs 98 nM. Still for that read-out and setting: to `CCc1nc2c(C)cc(C)nc2n1Cc1ccc(-c2ncccc2-c2nn[nH]n2)cc1` belongs 18 nM; to `CCc1nc2c(C)cc(C)nc2n1Cc1ccc(-c2c(C(=O)O)c(N(C)C)nc3ccccc23)cc1`, 29 nM; to `CCc1nc2c(C)cc(C)nc2n1Cc1ccc(-c2c(C(=O)O)cnc3ccccc23)cc1`, 17 nM. The compound `CCc1nc2c(C)cc(C)nc2n1Cc1ccc(-c2c(C(=O)O)c(NC)nc3ccccc23)cc1` yielded an IC50 of 13 nM. The IC50 values of the last two compounds are within 1.5-fold of each other. The same measure, in the same setting: to `CCc1nc2c(C)cc(C)nc2n1Cc1ccc(-c2c(C(=O)O)c3nnnn3c3ccccc23)cc1` belongs 52 nM; to `CCCc1nc2c(C)cc(C)nc2n1Cc1ccc(-c2c(C(=O)O)c(N)nc3ccccc23)cc1`, 4.2 nM; to `CCCCc1nc(CCCC)n(Cc2ccc(-c3cnccc3-c3nnn[nH]3)cc2)n1`, 150 nM. `CCCCc1nc(CCCC)n(Cc2ccc(-c3ccncc3-c3nnn[nH]3)cc2)n1` returned a half-inhibitory concentration (IC50) of 250 nM. This IC50 is about 1.7-fold higher than that of the compound before.

For the compound `CCc1nc2c(C)cc(C)nc2n1Cc1ccc(-c2c(C(=O)O)c(=O)n(C)c3ccccc23)cc1`, the IC50 was 326 nM.

Regarding `CCc1nc2c(C)cc(C)nc2n1Cc1ccc(-c2c(C(=O)O)c(OC)nc3ccccc23)cc1`, the IC50 came to 74 nM. The same measure, in the same setting: to `CCCCc1nc(CCCC)n(Cc2ccc(-c3cccnc3-c3nnn[nH]3)cc2)n1` belongs 110 nM; to `CCc1nc2c(C)cc(C)nc2n1Cc1ccc(-c2ncccc2C(=O)O)cc1`, 819 nM; to `CCc1nc2c(C)cc(C)nc2n1Cc1ccc(-c2ccccc2-c2nnn[nH]2)cc1` [L-158809], 0.4 nM.

For the next test, the species on record is Oryctolagus cuniculus. The test can be described thus: Inhibition of angiotensin II induced contraction in rabbit aortic strips after 120 minutes contact with the compound. In kind it is functional. To be noted: Aorta, 2 h. The essentials: (§1)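 Rabbit aortic strips under 2 g resting tension, isometric recording, equilibrated 1 h. A cumulative Ang II concentration–response curve was run first, then a 30 min washout. Antagonist or vehicle was added at several concentrations before a submaximal (70–80%) Ang II challenge; contact time differed by line. Percent inhibition was regressed to give IC50 with P = 0.05 fiducial limits.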
With `CCc1nc2c(C)cc(C)nc2n1Cc1ccc(-c2c(-c3nnn[nH]3)cnc3ccccc23)cc1`, the IC50 was determined as 2 nM. Turning to `CCc1nc2c(C)cc(C)nc2n1Cc1ccc(-c2c(C(=O)O)c(=O)n(C)c3ccccc23)cc1`, 170 nM corresponded to half-maximal inhibition (IC50).

The next test is filed under the species Oryctolagus cuniculus. Description: Inhibition of angiotensin II induced contraction in rabbit aortic strips after 60 minutes contact with the compound. To be noted: Aorta, 1 h. Type of test: functional. The essentials: as §1
Consider `CCCc1nc2c(C)cc(C)nc2n1Cc1ccc(-c2c(C(=O)O)c(C)nc3ccccc23)cc1`, for which half-maximal inhibition (IC50) was put at 13 nM. Still for that read-out and setting: to `CCc1nc2c(C)cc(C)nc2n1Cc1ccc(-c2c(-c3nnn[nH]3)cnc3ccccc23)cc1` belongs 4 nM; to `CCCc1nc2c(C)cc(C)nc2n1Cc1ccc(-c2c(C(=O)O)c(N)nc3ccccc23)cc1`, 3.3 nM; to `CCCCc1nc(Cl)c(CO)n1Cc1ccc(-c2ccccc2-c2nnn[nH]2)cc1` [LOSARTAN], 9.9 nM.
